An excerpt weighted towards active compounds, which were near 3.5% of everything screened.
RGS4 pot: potentiators or activators of RGS4; HEK293 M3R/inducible RGS4, carbachol calcium flux Fluo4; hits give low values; B-score at 10 µM; 310,000 tested, 0.92% active; AID 463111;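 active = B-score of the integrated calcium signal more than 4 SD below the library mean, with starting fluorescence not abnormally high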;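 also: negative B-score means reduced calcium response which marks RGS4 activation or potentiation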
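Assay system: HEK293 FlpIn-TREx cells, stable M3R, doxycycline-inducible RGS4 / Probe or stimulus: carbachol, ECmax concentration / Times: overnight RGS4 induction, 30 min dye load 37 °C, 20 min compound RT / Signal: kinetic calcium fluorescence imaging with Fluo4-AM dye, 2 µM / Measure: Agonist-evoked peak-minus-minimum fluorescence over baseline, integrated ratio, B score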
MrgX1 PAM: allosterically activates human MrgX1 receptor signaling; Q96LB2; MrgX1-HEK293, Fluo-4 calcium flux, FDSS; hits give high values; B-score at 10 µM; 310,000 tested, 0.63% active; AID 588675;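 active = plate-corrected calcium response at least 3 library SD above typical, normal starting fluorescence, not activating the receptor alone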;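 also: compound read alongside a low EC10 to EC30 dose of BAM8-22 agonist; peak minus trough fluorescence over baseline measured at the second addition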
RGS4 inh: inhibitors of human RGS4. P49798. HEK293 M3R/RGS4 inducible, Fluo-4 calcium flux; hits give high values; triggered by carbachol at its EC20. B-score at 10 µM. 310,000 tested, 0.45% active. AID 463165;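 active = B-score, a plate-corrected calcium signal, over three deviations above library mean, with baseline fluorescence within five deviations of library mean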;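 also: RGS4 expression induced by doxycycline in cells with stable M3 receptor; B-score is computed from the integrated fluorescence ratio over baseline after carbachol; higher B-score means a larger calcium signal and so more RGS4 inhibition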
Target sequence (P49798 whole entry, looked up): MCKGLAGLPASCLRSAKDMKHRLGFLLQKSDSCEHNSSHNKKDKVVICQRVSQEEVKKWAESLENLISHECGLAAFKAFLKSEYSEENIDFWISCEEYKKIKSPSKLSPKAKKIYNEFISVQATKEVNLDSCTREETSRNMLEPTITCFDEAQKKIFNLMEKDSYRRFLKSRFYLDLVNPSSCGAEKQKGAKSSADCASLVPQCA
MrgX1 antag: human MrgX1 receptor antagonism, primary screen. 310,000 tested, 1.3% active. B-score at 10 µM. MRGX1-HEK293 calcium flux, Fluo-4, BAM8-22 antagonism; hits give low values. Q96LB2;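 active = calcium-response B-score plate-corrected more than 3 library SD below zero, starting fluorescence within 5 deviations, no agonist response on first addition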;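 also: peak minus trough fluorescence over baseline after final BAM8-22 challenge near maximal dose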
MrgX1 ag: agonists of human MrgX1 receptor; Q96LB2; MrgX1-HEK293 cells, Fluo-4 calcium fluorescence, agonist mode; hits give high values; B-score at 10 µM; 310,000 tested, 0.44% active; AID 588627;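 active = calcium response B-score plate-corrected fluorescence ratio at least 3 library SD, with starting fluorescence B-score inside 5 SD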
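Material – MrgX1-expressing HEK293 cells · Input – 15,000 cells seeded per well · Dosing – compound as first of three additions · Times – overnight seeding, then 1 h dark dye loading · Measured by – kinetic Fluo-4 NW fluorescence of intracellular calcium · Read-out – B-scored fluorescence response ratio · Benchmarks – positive and negative control wells on each plate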
RGS4 act valid: RGS4 activation, validation assay; inhibition, % at 10 µM; 1,100 tested, 89% active; HEK293 M3R/RGS4 inducible, carbachol calcium flux Fluo4; AID 602282; shares compounds with RGS4 pot;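 active = inhibition above 3 SD of the buffer control wells, cut at about 41% in these data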;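 also: signal is the integrated peak-minus-minimum Fluo4 fluorescence over baseline ratio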
M3R Ca counter: RGS4 activator counter-screen hit in non-induced cells; HEK293 M3R non-induced RGS4, Fluo4 calcium flux; after carbachol challenge at its EC90; 1,100 tested, 82% active; shares compounds with RGS4 pot; inhibition, % at 10 µM; AID 602283;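 active = inhibition exceeding 3 SD of buffer-only control wells, cut at about 26% in these data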;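 also: percent drop in integrated peak-minus-baseline over baseline Fluo4 ratio after carbachol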
Starred values were filed as active, the others as inactive; i = inactive; / = no result given.

SMILES	RGS4 pot	MrgX1 PAM	RGS4 inh	MrgX1 antag	MrgX1 ag	RGS4 act valid	M3R Ca counter
C[C@@H]1NC(=O)c2cc([N+](=O)[O-])cc(I)c2OCC[C@@H](C(=O)NC(CC(=O)O)C(N)=O)NC(=O)[C@H](CCC(=O)O)NC1=O (stereo not given in full)	/	i	/	i	i	/	/
Cc1cc(C)c(S(=O)(=O)NCc2cccs2)cc1C	i	i	i	i	i	/	/
CNc1ccc(C(O)(C(F)(F)F)C(F)(F)F)cc1C(O)(C(F)(F)F)C(F)(F)F	-8.15*	i	i	i	i	89.5*	68.8*
Cc1cccc(OCc2nc(C#N)c(N3CC(C)CC(C)C3)o2)c1 (stereo not given)	-9.07*	i	i	i	i	93.5*	70.3*
CCN(CC)CCNC(=O)c1cc2c(=O)n(CC)c3ccccc3c2s1	-8.44*	i	i	i	i	54.0*	83.8*
CN1CCN(CC(=O)N2c3ccccc3Sc3ccccc32)CC1	-11.3*	i	i	i	i	91.5*	75.8*
Cc1cccc(CNC(=O)Cn2ccc3cc(S(=O)(=O)N4CCCCCC4)ccc32)c1	i	i	i	i	i	/	/
COc1cc(NC(=O)CN(C)S(=O)(=O)c2ccc3c(c2)CC(C)N3C(C)=O)cc(OC)c1 (stereo not given)	i	i	i	i	i	/	/
COC(C#CCCN(C)C)(c1ccccc1)c1ccccc1	-8.41*	i	i	i	i	92.5*	96.3*
Cc1nccn1CCc1n[nH]c(=S)n1Cc1ccccc1	-9.47*	i	i	i	i	86.0*	68.3*
CCN(CC)CC#CCC(O)(c1ccccc1)C1CCCCC1 (stereo not given)	-10.5*	i	i	i	i	91.0*	90.3*
COc1ccc(C2C=C(c3ccccc3)Nc3ncnn32)cc1 (stereo not given)	i	9.98*	i	i	i	/	/
COc1ccc(-c2cc(C(=O)N3CCN(c4cccc(C)c4C)CC3)c3ccccc3n2)cc1OC	-8.47*	i	i	i	i	51.5*	0.0
COc1ccc(C(=O)CSc2nc3ncccc3[nH]2)cc1OC	i	i	i	i	i	/	/
CCOCCCn1c(=S)[nH]c2cc(C(=O)NCCOC)ccc2c1=O	i	i	i	i	i	/	/
COC(=O)c1cc2occc2n1Cc1nc(-c2cccc(Cl)c2)oc1C	-8.88*	i	i	i	i	94.0*	82.8*
O=C(NCC1CCCCC1)c1cccnc1Cl	i	i	i	i	i	/	/
O=C(O)c1ccccc1C(=O)Nc1cccc([N+](=O)[O-])c1	i	i	i	i	i	/	/
Cc1ccccc1CC1(CO)CCCN(C(=O)c2ccc3ncccc3c2)C1 (stereo not given)	-10.4*	i	i	i	i	62.0*	83.8*
COc1ccc(CCC(C)N2CCC(Oc3ccc(C(=O)N4CCCC4)cc3)CC2)cc1 (stereo not given)	-7.63*	i	i	i	i	83.5*	43.8*
COc1ccccc1CCNC(=O)C(=O)NCC1CCCN1S(=O)(=O)c1ccccc1 (stereo not given)	-10.9*	i	i	-4.52*	i	79.5*	83.8*
O=C(C[n+]1cc(-c2ccc(Cl)cc2)n2c1CCCCC2)c1ccccc1	i	i	i	i	i	/	/
COc1ccccc1C(=O)NNC(=O)c1ccc(F)cc1	i	i	i	i	i	/	/
COc1cc2c(cc1OC)CN(Cc1cc(OC)c(O)c(OC)c1)CC2	i	i	i	i	i	/	/

High-throughput results: PubChem, Johns Hopkins Ion Channel Center
